Test results published in ChEMBL document CHEMBL1135354, “Synthesis and activity of a novel class of tribasic macrocyclic antibiotics: the triamilides” (2002).
In brackets after ≈: the same amount, converted by molar mass.

Tests used:
Format in all cases: functional
Escherichia coli = experiment: In vitro minimum inhibitory concentration required to inhibit growth of Escherichia coli.; conditions: Escherichia coli
Procedure, shortened: (§1)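 Broth microdilution per NCCLS; E. coli 51A0150 (poultry lung) and P. multocida 59A0067 (turkey). Overnight BHI plate colonies suspended in saline to OD625 0.09 (0.5 McFarland), diluted 1:100 in BHI broth; final ~5×10^5 cfu/mL against 2-fold serial dilutions in BHI broth.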

Pasteurella multocida [1] = experiment: Effective dose required to inhibit Pasteurella multocida infection model in mouse by subcutaneous administration; conditions: Pasteurella multocida, sc; read-out: ED50
Procedure, shortened: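 Mice infected intranasally with P. multocida (respiratory disease model); drug given subcutaneously 0.5 h post-infection at 5–80 mg/kg. ED50 derived from number of surviving mice 4 days after infection.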

Pasteurella multocida [2] = experiment: Minimum inhibitory concentration required to inhibit growth of Pasteurella multocida in vitro by microdilution method.; conditions: Pasteurella multocida; read-out: MIC; procedure, shortened: as §1

Row | SMILES | MIC (Escherichia coli) [µg/mL] | MIC (Pasteurella multocida [2]) [µg/mL] | ED50 (Pasteurella multocida [1]) [mg/kg]
1 | CC[C@H]1OC(=O)[C@H](C)[C@@H](O[C@H]2C[C@@](C)(OC)[C@](O)(CN3CCCCC3)[C@H](C)O2)[C@H](C)[C@@H](O[C@@H]2O[C@H](C)C[C@H](N(C)C)[C@H]2O)[C@](C)(O)C[C@@H](C)CN[C@H](C)[C@@H](O)[C@]1(C)O | 0.39 (≈ 0.469 µM) | 0.05 (≈ 0.0601 µM) | –
2 | CC[C@H]1OC(=O)[C@H](C)[C@@H](O[C@H]2C[C@@](C)(OC)[C@](O)(CNC(C)(C)C)[C@H](C)O2)[C@H](C)[C@@H](O[C@@H]2O[C@H](C)C[C@H](N(C)C)[C@H]2O)[C@](C)(O)C[C@@H](C)CN[C@H](C)[C@@H](O)[C@]1(C)O | 0.39 (≈ 0.476 µM) | 0.05 (≈ 0.061 µM) | 9.6
3 | CC[C@H]1OC(=O)[C@H](C)[C@@H](O[C@H]2C[C@@](C)(OC)[C@@](O)(CN3CCCC3)[C@H](C)O2)[C@H](C)[C@@H](O[C@@H]2O[C@H](C)C[C@H](N(C)C)[C@H]2O)[C@](C)(O)C[C@@H](C)CN[C@H](C)[C@@H](O)[C@]1(C)O | 0.2 (≈ 0.244 µM) | 50 (≈ 61.1 µM) | 7.3
4 | CC[C@H]1OC(=O)[C@H](C)[C@@H](O[C@H]2C[C@@](C)(OC)[C@@](O)(CNC(C)(C)C)[C@H](C)O2)[C@H](C)[C@@H](O[C@@H]2O[C@H](C)C[C@H](N(C)C)[C@H]2O)[C@](C)(O)C[C@@H](C)CN[C@H](C)[C@@H](O)[C@]1(C)O | 0.39 (≈ 0.476 µM) | 0.1 (≈ 0.122 µM) | 14
5 | CCCCCCNC[C@@]1(O)[C@H](C)O[C@@H](OC2[C@@H](C)C(=O)O[C@H](CC)[C@@](C)(O)[C@H](O)[C@@H](C)NC[C@H](C)C[C@@](C)(O)[C@H](O[C@@H]3O[C@H](C)C[C@H](N(C)C)[C@H]3O)[C@H]2C)C[C@@]1(C)OC (stereo partly drawn) | 0.78 (≈ 0.92 µM) | 0.2 (≈ 0.236 µM) | > 80
6 | CC[C@H]1OC(=O)[C@H](C)[C@@H](O[C@H]2C[C@@](C)(OC)[C@@](O)(CN(CCO)CCO)[C@H](C)O2)[C@H](C)[C@@H](O[C@@H]2O[C@H](C)C[C@H](N(C)C)[C@H]2O)[C@](C)(O)C[C@@H](C)CN[C@H](C)[C@@H](O)[C@]1(C)O | > 50 | 3.13 (≈ 3.67 µM) | –

Second part, led by results:

Row | MIC (Escherichia coli) [µg/mL] | MIC (Pasteurella multocida [2]) [µg/mL] | SMILES | ED50 (Pasteurella multocida [1]) [mg/kg]
7 | 0.2 (≈ 0.244 µM) | 0.05 (≈ 0.0611 µM) | CC[C@H]1OC(=O)[C@H](C)[C@@H](O[C@H]2C[C@@](C)(OC)[C@](O)(CN3CCCC3)[C@H](C)O2)[C@H](C)[C@@H](O[C@@H]2O[C@H](C)C[C@H](N(C)C)[C@H]2O)[C@](C)(O)C[C@@H](C)CN[C@H](C)[C@@H](O)[C@]1(C)O | < 10
8 | 0.78 (≈ 0.951 µM) | 0.1 (≈ 0.122 µM) | CCCCNC[C@]1(O)[C@H](C)O[C@@H](O[C@H]2[C@H](C)[C@@H](O[C@@H]3O[C@H](C)C[C@H](N(C)C)[C@H]3O)[C@](C)(O)C[C@@H](C)CN[C@H](C)[C@@H](O)[C@](C)(O)[C@@H](CC)OC(=O)[C@@H]2C)C[C@@]1(C)OC | 17
9 | 0.78 (≈ 0.97 µM) | 0.1 (≈ 0.124 µM) | CC[C@H]1OC(=O)[C@H](C)[C@@H](O[C@H]2C[C@@](C)(OC)[C@](O)(CNC3CC3)[C@H](C)O2)[C@H](C)[C@@H](O[C@@H]2O[C@H](C)C[C@H](N(C)C)[C@H]2O)[C@](C)(O)C[C@@H](C)CN[C@H](C)[C@@H](O)[C@]1(C)O | 15
10 | 6.25 (≈ 8.18 µM) | 0.39 (≈ 0.51 µM) | CC[C@H]1OC(=O)[C@H](C)[C@@H](O[C@H]2C[C@@](C)(OC)[C@](O)(CN)[C@H](C)O2)[C@H](C)[C@@H](O[C@@H]2O[C@H](C)C[C@H](N(C)C)[C@H]2O)[C@](C)(O)C[C@@H](C)CN[C@H](C)[C@@H](O)[C@]1(C)O | –
11 | 1.56 (≈ 1.89 µM) | 0.2 (≈ 0.242 µM) | CC[C@H]1OC(=O)[C@H](C)[C@@H](O[C@H]2C[C@@](C)(OC)[C@@](O)(CSCCO)[C@H](C)O2)[C@H](C)[C@@H](O[C@@H]2O[C@H](C)C[C@H](N(C)C)[C@H]2O)[C@](C)(O)C[C@@H](C)CN[C@H](C)[C@@H](O)[C@]1(C)O | 51
12 | 0.78 (≈ 0.949 µM) | < 0.1 | CC[C@H]1OC(=O)[C@H](C)[C@@H](O[C@H]2C[C@@](C)(OC)[C@@](O)(CNCCOC)[C@H](C)O2)[C@H](C)[C@@H](O[C@@H]2O[C@H](C)C[C@H](N(C)C)[C@H]2O)[C@](C)(O)C[C@@H](C)CN[C@H](C)[C@@H](O)[C@]1(C)O | 9.5
